Reference: ChEMBL document CHEMBL4706621, “An attempt to chemically state the cross-talk between monomers of COX homodimers by double/hybrid inhibitors mofezolac-spacer-mofezolac and mofezolac-spacer-arachidonic acid” (Eur J Med Chem, 2021)

Legend:
[1] = Selectivity index, ratio of IC50 for human COX-2 to IC50 for ovine COX-1
Method in brief: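 Selectivity index is calculated as COX-2 IC50 divided by COX-1 IC50, each taken from the colorimetric TMPD peroxidase assay with arachidonic acid substrate.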

[2] = target: T1, Prostaglandin G/H synthase 2 (Homo sapiens, UniProt P35354); experiment: Inhibition of human COX-2 assessed as peroxidase activity using arachidonic acid as substrate by colorimetric method
T1 sequence (P35354 whole entry): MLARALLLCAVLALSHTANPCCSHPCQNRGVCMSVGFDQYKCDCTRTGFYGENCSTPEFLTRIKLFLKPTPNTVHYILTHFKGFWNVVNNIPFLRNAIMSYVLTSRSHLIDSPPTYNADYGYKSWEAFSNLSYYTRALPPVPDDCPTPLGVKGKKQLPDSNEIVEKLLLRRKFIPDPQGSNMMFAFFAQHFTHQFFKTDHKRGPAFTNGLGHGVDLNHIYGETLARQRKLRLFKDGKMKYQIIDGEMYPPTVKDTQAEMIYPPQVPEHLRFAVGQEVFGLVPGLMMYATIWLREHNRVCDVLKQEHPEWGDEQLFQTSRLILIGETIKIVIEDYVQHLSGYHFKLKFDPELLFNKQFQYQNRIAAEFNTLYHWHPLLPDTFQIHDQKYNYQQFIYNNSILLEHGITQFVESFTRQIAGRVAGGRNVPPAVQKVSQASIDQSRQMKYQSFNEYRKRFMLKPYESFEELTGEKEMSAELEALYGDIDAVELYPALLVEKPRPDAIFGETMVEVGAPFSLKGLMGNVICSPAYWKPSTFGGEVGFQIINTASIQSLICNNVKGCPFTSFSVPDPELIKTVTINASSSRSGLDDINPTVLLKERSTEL
Method in brief: (§1)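 Colorimetric COX inhibitor screening kit measuring cyclooxygenase peroxidase activity on arachidonic acid substrate, read as oxidized TMPD at 590 nm. Compound stocks are made in DMSO. IC50 is the mean of at least three independent measurements. Percent inhibition is taken at the highest final inhibitor concentration, 50 µM.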

[3] = target: T2, Prostaglandin G/H synthase 1 (Ovis aries) (UniProt P05979); experiment: Inhibition of ovine COX-1 assessed as peroxidase activity using arachidonic acid as substrate at 50 uM by colorimetric method; method in brief: as §1
T2 sequence (whole entry): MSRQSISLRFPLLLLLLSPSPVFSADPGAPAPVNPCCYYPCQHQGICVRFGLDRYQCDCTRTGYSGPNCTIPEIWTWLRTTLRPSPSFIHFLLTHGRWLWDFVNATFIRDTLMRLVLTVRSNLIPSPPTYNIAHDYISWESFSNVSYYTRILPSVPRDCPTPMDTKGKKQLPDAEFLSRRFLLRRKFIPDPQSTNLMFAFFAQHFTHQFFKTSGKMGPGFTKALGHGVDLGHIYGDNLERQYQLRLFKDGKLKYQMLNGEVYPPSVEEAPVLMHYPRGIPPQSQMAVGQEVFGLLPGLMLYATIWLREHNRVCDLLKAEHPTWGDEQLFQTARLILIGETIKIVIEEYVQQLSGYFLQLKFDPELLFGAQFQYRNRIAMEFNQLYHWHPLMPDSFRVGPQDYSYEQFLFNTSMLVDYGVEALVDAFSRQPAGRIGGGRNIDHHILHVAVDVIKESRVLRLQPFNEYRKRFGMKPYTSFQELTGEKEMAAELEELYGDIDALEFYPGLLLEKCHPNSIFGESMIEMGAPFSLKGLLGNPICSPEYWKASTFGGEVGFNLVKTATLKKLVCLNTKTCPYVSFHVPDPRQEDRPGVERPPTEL

[4] = target: T3, Prostaglandin G/H synthase 1 (Ovis aries, UniProt P05979); experiment: Inhibition of ovine COX-1 assessed as peroxidase activity using arachidonic acid as substrate by colorimetric method; method in brief: as §1
T3 sequence (P05979 whole entry): T2 sequence (whole entry)

[5] = target: T4, Prostaglandin G/H synthase 2 (Homo sapiens) (UniProt P35354); experiment: Inhibition of human COX-2 assessed as peroxidase activity using arachidonic acid as substrate at 50 uM by colorimetric method; method in brief: as §1
T4 sequence (whole entry): T1 sequence (P35354 whole entry)

[6] = Genotoxicity in Salmonella typhimurium TA97 at 10 to 500 uM by AMES test; type: toxicity; conditions: salmonella enterica subsp. enterica serovar typhimurium, dose 10-500 µM
Method in brief: (§2)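 Ames reverse mutation to histidine prototrophy using S. typhimurium TA97, TA98, TA100 and TA102. Compounds are dissolved in DMSO and tested at 10, 100 and 500 µM.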

[7] = Hemolytic activity against human erythrocytes assessed as hemolysis incubated for 3 hrs by spectrophotometric analysis relative to control; type: ADME, cell-based, Erythrocyte; conditions: read-out: Activity
Method in brief: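 Citrated human blood (n=3) centrifuged at 2500 rpm for 15 min. The erythrocyte pellet is washed three times and resuspended in PBS pH 7.4. Compounds are incubated with the erythrocytes for 3 h at 37 °C. After centrifugation, released hemoglobin is read at 540 nm. Controls are 1% DMSO (negative) and 1% Triton X-100 (positive). Below 10% counts as non-hemolytic.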

[8] = Genotoxicity in Salmonella typhimurium TA102 at 10 to 500 uM by AMES test; type: toxicity; conditions: salmonella enterica subsp. enterica serovar typhimurium, dose 10-500 µM; method in brief: as §2
Plasma [9] = experiment: Antiplatelet activity in human platelet-rich plasma assessed as inhibition of arachidonic acid-induced platelet aggregation by turbidimetric method; type: functional
Method in brief: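 Platelet-rich and platelet-poor plasma prepared from human whole blood (n=3) by differential centrifugation. Compounds pre-incubated in PRP for 2 min, then aggregation is induced with 500 µM arachidonic acid and followed turbidimetrically in an aggregometer. IC50 is determined from several concentrations, in triplicate. Acetylsalicylic acid is the positive control; 1% DMSO vehicle is the negative control.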

Plasma [10] = experiment: Anticoagulant activity in human plasma assessed as activated partial thromboplastin time at 100 uM; type: functional
Method in brief: (§3)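 Human platelet-poor plasma from whole blood (n=3) by differential centrifugation, run on a coagulation analyzer. Compounds at 100 µM incubated with plasma 15 min at room temperature, then 2 min at 37 °C. For aPTT, cephalin is added for 2 min and clotting is started with 0.025 M CaCl2. For PT, PBS is added for 3 min and clotting is started with calcium thromboplastin. Clotting time is read in seconds at 37 °C. Negative control is 1% DMSO; positive control is 100 µM rivaroxaban.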

[11] = Mutagenicity in Escherichia coli PQ37 at 10 to 500 uM by SOS-chromotest; type: toxicity; conditions: dose 10-500 µM
Method in brief: (§4)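 SOS chromotest spot assay with E. coli PQ35 and PQ37. An overnight culture is diluted in LB and grown at 37 °C to 2×10^8 bacteria/mL. Then 0.1 mL is mixed in top agar and poured on M63 plates. 10 µL of compound in DMSO (10, 100 or 500 µM) is spotted centrally and plates are incubated overnight at 37 °C. A blue ring around the inhibition zone indicates genotoxicity. Run in triplicate with 4-NQO as positive control.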

[12] = Mutagenicity in Escherichia coli PQ35 at 10 to 500 uM by SOS-chromotest; type: toxicity; conditions: dose 10-500 µM; method in brief: as §4
[13] = Genotoxicity in Salmonella typhimurium TA100 at 10 to 500 uM by AMES test; type: toxicity; conditions: salmonella enterica subsp. enterica serovar typhimurium, dose 10-500 µM; method in brief: as §2
Plasma [14] = experiment: Anticoagulant activity in human plasma assessed as prothrombin time at 100 uM; type: functional; method in brief: as §3
[15] = Genotoxicity in Salmonella typhimurium TA98 at 10 to 500 uM by AMES test; type: toxicity; conditions: salmonella enterica subsp. enterica serovar typhimurium, dose 10-500 µM; method in brief: as §2
Vero [16] = experiment: Cytotoxicity against African green monkey Vero cells at 100 uM measured after 48 hrs by MTT assay relative to control; type: cell-based; conditions: chlorocebus sabaeus
Method in brief: (§5)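 Vero cells grown at 37 °C in 5% CO2 in medium with 10% inactivated FBS. Cells seeded at 3.2×10^4 per well and grown 24 h, then exposed to compounds for 48 h (n = 4). Control is DMEM with 10% FBS and 1% DMSO. MTT (2.5 mg/mL solution) is added for 3 h, formazan is dissolved in DMSO and absorbance is read at 570 nm. Viability is given as % of untreated cells, mean ± SD.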

Vero [17] = experiment: Cytotoxicity against African green monkey Vero cells at 10 uM measured after 48 hrs by MTT assay relative to control; type: cell-based; conditions: chlorocebus sabaeus; method in brief: as §5

SMILES | Ratio IC50 [1] | IC50 [2] | inhibition [3] | IC50 [4] | inhibition [5] | Activity [6] | hemolysis at 3 h [7] | Activity [8] | IC50 (Plasma [9]) | APTT (Plasma [10]) | Activity [11] | Activity [12] | Activity [13] | PT (Plasma [14]) | Activity [15] | Activity (Vero [16]) | Activity (Vero [17])
COc1ccc(-c2noc(CC(=O)NCCCCCCNC(=O)Cc3onc(-c4ccc(OC)cc4)c3-c3ccc(OC)cc3)c2-c2ccc(OC)cc2)cc1 | > 5.5 | > 50000 nM | 50% | 9000 nM |  |  |  |  |  |  |  |  |  |  |  |  | 
COc1ccc(-c2noc(CC(=O)NCCCCCCCCCCCCNC(=O)Cc3onc(-c4ccc(OC)cc4)c3-c3ccc(OC)cc3)c2-c2ccc(OC)cc2)cc1 | > 7 | > 50000 nM | 40% | 7100 nM |  |  |  |  |  |  |  |  |  |  |  |  | 
COc1ccc(-c2noc(CC(=O)Nc3ccc(-c4ccc(N)cc4)cc3)c2-c2ccc(OC)cc2)cc1 | 4 | 300 nM | 85% | 75 nM | 71% |  |  |  |  |  |  |  |  |  |  |  | 
COc1ccc(-c2noc(CC(=O)NCCNC(=O)Cc3onc(-c4ccc(OC)cc4)c3-c3ccc(OC)cc3)c2-c2ccc(OC)cc2)cc1 | 9 | 120 nM | 75% | 13 nM | 45% |  |  |  |  |  |  |  |  |  |  |  | 
CC(=O)Oc1ccccc1C(=O)O [ASPIRIN] |  |  |  |  |  | Non-Toxic | 0% | Non-Toxic | 1110 nM | 50.3 s | Non-Toxic | Non-Toxic | Non-Toxic | 14.6 s | Non-Toxic | 95% | 100%
CCCCC/C=C\C/C=C\C/C=C\C/C=C\CCCC(=O)NCCCCNC(=O)Cc1onc(-c2ccc(OC)cc2)c1-c1ccc(OC)cc1 | 0.05 | 800 nM | 57% |  | 61% |  |  |  |  |  |  |  |  |  |  |  | 
COc1ccc(-c2noc(CC(=O)Nc3ccc(N)cc3)c2-c2ccc(OC)cc2)cc1 | 0.02 | 500 nM | 74% | 24000 nM | 79% |  |  |  |  |  |  |  |  |  |  |  | 
COc1ccc(-c2noc(CC(=O)NCCCCNC(=O)Cc3onc(-c4ccc(OC)cc4)c3-c3ccc(OC)cc3)c2-c2ccc(OC)cc2)cc1 | > 9 | > 50000 nM | 74% | 5500 nM |  |  |  |  |  |  |  |  |  |  |  |  | 
COc1ccc(-c2noc(CC(=O)Nc3ccc(-c4ccc(NC(=O)Cc5onc(-c6ccc(OC)cc6)c5-c5ccc(OC)cc5)cc4)cc3)c2-c2ccc(OC)cc2)cc1 | > 625 | > 50000 nM | 73% | 80 nM |  | Non-Toxic | 0% | Non-Toxic | 440 nM | 46.5 s | Non-Toxic | Non-Toxic | Non-Toxic | 15.1 s | Non-Toxic | 92% | 100%
COc1ccc(-c2noc(CC(=O)Nc3ccc(NC(=O)Cc4onc(-c5ccc(OC)cc5)c4-c4ccc(OC)cc4)cc3)c2-c2ccc(OC)cc2)cc1 | > 333 | > 50000 nM | 85% | 150 nM |  | Non-Toxic | 0% | Non-Toxic | 910 nM | 47.5 s | Non-Toxic | Non-Toxic | Non-Toxic | 15.5 s | Non-Toxic | 97% | 98%
CCCCC/C=C\C/C=C\C/C=C\C/C=C\CCCC(=O)Nc1ccc(-c2ccc(NC(=O)Cc3onc(-c4ccc(OC)cc4)c3-c3ccc(OC)cc3)cc2)cc1 | 0.005 | 90 nM | 50% | 17000 nM | 60% | Non-Toxic | 0.14% | Non-Toxic | 760 nM | 48 s | Non-Toxic | Non-Toxic | Non-Toxic | 14.6 s | Non-Toxic | 84% | 94%
COc1ccc(-c2noc(CC(=O)NCCCCN)c2-c2ccc(OC)cc2)cc1 | 3.7 | 3500 nM | 100% | 950 nM | 51% |  |  |  |  |  |  |  |  |  |  |  | 
CCCCC/C=C\C/C=C\C/C=C\C/C=C\CCCC(=O)Nc1ccc(NC(=O)Cc2onc(-c3ccc(OC)cc3)c2-c2ccc(OC)cc2)cc1 |  | > 50000 nM | 66% | 50 nM |  |  | 0% |  | 610 nM | 55.6 s |  |  |  | 15.3 s |  | 79% | 93%
COc1ccc(-c2noc(CC(=O)O)c2-c2ccc(OC)cc2)cc1 [MOFEZOLAC] |  |  |  |  |  | Non-Toxic | 0% | Non-Toxic | 450 nM | 50.8 s | Non-Toxic | Non-Toxic | Non-Toxic | 14.2 s | Non-Toxic | 91% | 97%
COc1ccc(-c2noc(CC(=O)NCc3ccc(CNC(=O)Cc4onc(-c5ccc(OC)cc5)c4-c4ccc(OC)cc4)cc3)c2-c2ccc(OC)cc2)cc1 |  | > 50000 nM |  | > 50000 nM |  |  |  |  |  |  |  |  |  |  |  |  | 
